Activity calls are given as the source filed them. No cut-off for these calls is given here.

5 compounds from ChEMBL document CHEMBL3044983, “Antifungal activity and biotransformation of diisophorone by Botrytis cinerea” (J Agric Food Chem, 2005) can be followed below.

The test system of assay [1] is Botrytis cinerea. Nature of the assay: Antifungal activity against Botryotinia fuckeliana 2100 assessed as inhibition of radial mycelial growth at 50 ppm for 5 days by poisoned food technique. It counts as functional. The note with it: Botrytis cinerea, 2100, 120 h. In outline: (§1)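 Radial growth on glucose-malt-peptone-agar (pH 6.5-7.0). Test compound was added in ethanol to final 50-200 mg/L, and ethanol was equal in control and treated plates. A 1.5 cm mycelial disk from an actively growing culture was placed at the plate centre, and radial growth was followed over 8 days. Percent inhibition was taken from colony diameters relative to the negative control, as the mean of triplicates.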

Assay [2] concerns Botrytis cinerea. Nature of the assay: Antifungal activity against Botryotinia fuckeliana UCA992 assessed as inhibition of radial mycelial growth for 5 days by poisoned food technique. Format: functional, organism-based.
The subject of assay [3] is Botrytis cinerea. As to the kind of experiment: Antifungal activity against Botryotinia fuckeliana UCA992 assessed as inhibition of radial mycelial growth up to 150 ppm for 5 days by poisoned food technique. It counts as functional. In outline: as §1
Assay [4] concerns Botrytis cinerea. As to the kind of experiment: Antifungal activity against Botryotinia fuckeliana UCA992 assessed as inhibition of radial mycelial growth up to 50 ppm for 5 days by poisoned food technique. It counts as functional.
For assay [5], the system named is Botrytis cinerea. As to the kind of experiment: Antifungal activity against Botryotinia fuckeliana 2100 assessed as inhibition of radial mycelial growth for 5 days by poisoned food technique. It counts as functional, organism-based.
Assay [6] concerns Botrytis cinerea. As to the kind of experiment: Antifungal activity against Botryotinia fuckeliana UCA992 assessed as inhibition of radial mycelial growth up to 100 ppm for 5 days by poisoned food technique. Format: functional, organism-based. An outline of the steps:
as §1

Assay [7] has as its system Botrytis cinerea. As to the kind of experiment: Antifungal activity against Botryotinia fuckeliana UCA992 assessed as inhibition of radial mycelial growth up to 200 ppm for 5 days by poisoned food technique. It counts as functional. An outline of the steps:
as §1

As to `CC1(C)CC(=O)C2=C(C1)C[C@]1(C)CC(C)(C)C[C@@]2(O)C1` [DIISOPHORONE], the inhibition at 50 ppm in assay [1] came to 69%. Further, the IC50 in assay [2] was found to be 89 ppm; in assay [5] it was 70 ppm. For the same compound, the “inhibition (INH)” value in assay [3] amounted to 76%; in assay [4], 6%; in assay [7] it was 92%. The inhibition entry in assay [6] is “inactive”.
Consider `CC1(C)C[C@@]2(C)CC3=C(C(=O)CC(C)(C)[C@@H]3O)[C@@](O)(C1)C2`, for which the inhibition result in assay [6] and in assay [7] was “inactive” throughout.
Turning to `CC1(C)C[C@@]2(C)CC3=C(C(=O)CC(C)(C)[C@H]3O)[C@@](O)(C1)C2`, the inhibition result in assay [6] and in assay [7] was “inactive” each time.
As for `CC1(C)CC(=O)C2=C(C1)[C@@H](O)[C@]1(C)CC(C)(C)C[C@@]2(O)C1`, the inhibition result in assay [6] and in assay [7] was “inactive” throughout.
On to `CC1(C)C[C@@]2(O)C[C@@](C)(C1)[C@H](O)C1=C2C(=O)C[C@@](C)(CO)C1`, for which the inhibition entry in assay [6] and in assay [7] was “inactive” each time.

The inhibition is how much of the control response was suppressed.
